*1 amine or outer side, *2 acyl side, *3 side chain or, on linkers, in order; H or OH if unused. Where a SMILES comes first, the peptide text is derived from it. Bridges are numbered along the chain shown (N, C = ends). The star is where a group is joined. Staurosporine = CO[C@@H]1[C@H](N(C)*)C[C@H]2O[C@]1(C)n1c3ccccc3c3c4c(c5c6ccccc6n2c5c31)C(=O)NC4; Suc = O=C(CCC(=O)[*:2])[*:1]; βAla = NCCC(=O)O
Legend:
[1] = molecular target: T1, NUAK family SNF1-like kinase 2 (Homo sapiens) (UniProt Q9H093); assay: Binding affinity to human SNARK at 500 nM by cell-based competition binding assay relative to control in presence of DTT
T1 sequence (whole entry): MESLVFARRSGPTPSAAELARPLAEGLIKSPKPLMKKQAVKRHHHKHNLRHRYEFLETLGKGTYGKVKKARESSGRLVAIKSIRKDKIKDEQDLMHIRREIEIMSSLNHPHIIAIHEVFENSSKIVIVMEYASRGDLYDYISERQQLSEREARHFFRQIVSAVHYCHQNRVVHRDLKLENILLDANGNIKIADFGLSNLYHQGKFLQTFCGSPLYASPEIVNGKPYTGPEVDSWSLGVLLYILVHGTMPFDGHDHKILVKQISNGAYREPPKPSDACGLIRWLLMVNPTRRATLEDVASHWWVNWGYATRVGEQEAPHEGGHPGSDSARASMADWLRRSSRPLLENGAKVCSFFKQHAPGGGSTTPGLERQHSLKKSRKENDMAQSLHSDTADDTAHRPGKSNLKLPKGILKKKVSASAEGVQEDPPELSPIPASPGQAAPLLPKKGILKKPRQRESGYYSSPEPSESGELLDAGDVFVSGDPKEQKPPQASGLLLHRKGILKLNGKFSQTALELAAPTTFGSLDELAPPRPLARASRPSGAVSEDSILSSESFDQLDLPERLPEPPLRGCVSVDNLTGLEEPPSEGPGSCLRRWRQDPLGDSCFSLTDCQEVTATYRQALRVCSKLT

[2] = molecular target: T2, Protein kinase C epsilon type (Homo sapiens) (UniProt Q02156); assay: Binding affinity to human PRKCepsilon at 500 nM by cell-based competition binding assay relative to control in presence of DTT
T2 sequence (whole entry): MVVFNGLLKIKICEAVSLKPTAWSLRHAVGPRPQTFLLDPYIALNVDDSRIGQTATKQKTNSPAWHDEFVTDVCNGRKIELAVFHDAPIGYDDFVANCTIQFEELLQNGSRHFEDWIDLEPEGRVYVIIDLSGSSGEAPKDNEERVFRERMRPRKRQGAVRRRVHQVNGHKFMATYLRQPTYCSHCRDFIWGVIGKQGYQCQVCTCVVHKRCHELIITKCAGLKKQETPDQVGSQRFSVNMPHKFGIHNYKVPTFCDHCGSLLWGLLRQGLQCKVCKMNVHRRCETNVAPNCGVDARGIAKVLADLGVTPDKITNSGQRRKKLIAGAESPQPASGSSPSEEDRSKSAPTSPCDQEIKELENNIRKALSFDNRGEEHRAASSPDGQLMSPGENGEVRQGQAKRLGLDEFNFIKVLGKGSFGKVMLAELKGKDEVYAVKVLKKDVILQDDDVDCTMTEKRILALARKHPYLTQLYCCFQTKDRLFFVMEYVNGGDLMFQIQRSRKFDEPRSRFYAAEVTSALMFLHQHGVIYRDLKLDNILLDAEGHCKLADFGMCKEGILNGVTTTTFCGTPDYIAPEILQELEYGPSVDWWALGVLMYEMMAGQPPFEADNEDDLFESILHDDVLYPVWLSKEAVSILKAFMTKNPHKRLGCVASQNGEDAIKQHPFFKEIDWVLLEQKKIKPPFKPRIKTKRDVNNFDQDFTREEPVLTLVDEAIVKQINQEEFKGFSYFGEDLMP

[3] = molecular target: T3, TGF-beta receptor type-1 (Homo sapiens) (UniProt P36897); assay: Binding affinity to human TGFBR1 at 200 nM by cell-based competition binding assay relative to control in presence of DTT
T3 sequence (whole entry): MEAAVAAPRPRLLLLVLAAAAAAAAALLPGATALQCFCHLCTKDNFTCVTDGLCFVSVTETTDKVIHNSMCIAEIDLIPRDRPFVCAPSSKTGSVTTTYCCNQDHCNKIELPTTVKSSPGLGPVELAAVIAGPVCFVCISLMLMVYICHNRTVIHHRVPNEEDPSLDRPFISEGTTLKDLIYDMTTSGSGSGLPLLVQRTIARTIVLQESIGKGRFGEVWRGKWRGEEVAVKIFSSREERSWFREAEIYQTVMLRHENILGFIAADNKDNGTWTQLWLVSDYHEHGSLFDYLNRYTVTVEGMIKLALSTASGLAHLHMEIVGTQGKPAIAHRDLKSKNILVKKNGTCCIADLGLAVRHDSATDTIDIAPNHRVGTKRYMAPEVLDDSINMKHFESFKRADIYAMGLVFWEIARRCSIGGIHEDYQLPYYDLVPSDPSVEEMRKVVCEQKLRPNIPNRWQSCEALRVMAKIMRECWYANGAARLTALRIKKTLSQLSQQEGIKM

[4] = molecular target: T4, Tyrosine-protein kinase ZAP-70 (Homo sapiens) (UniProt P43403); assay: Binding affinity to human ZAP70 at 200 nM by cell-based competition binding assay relative to control in presence of DTT
T4 sequence (whole entry): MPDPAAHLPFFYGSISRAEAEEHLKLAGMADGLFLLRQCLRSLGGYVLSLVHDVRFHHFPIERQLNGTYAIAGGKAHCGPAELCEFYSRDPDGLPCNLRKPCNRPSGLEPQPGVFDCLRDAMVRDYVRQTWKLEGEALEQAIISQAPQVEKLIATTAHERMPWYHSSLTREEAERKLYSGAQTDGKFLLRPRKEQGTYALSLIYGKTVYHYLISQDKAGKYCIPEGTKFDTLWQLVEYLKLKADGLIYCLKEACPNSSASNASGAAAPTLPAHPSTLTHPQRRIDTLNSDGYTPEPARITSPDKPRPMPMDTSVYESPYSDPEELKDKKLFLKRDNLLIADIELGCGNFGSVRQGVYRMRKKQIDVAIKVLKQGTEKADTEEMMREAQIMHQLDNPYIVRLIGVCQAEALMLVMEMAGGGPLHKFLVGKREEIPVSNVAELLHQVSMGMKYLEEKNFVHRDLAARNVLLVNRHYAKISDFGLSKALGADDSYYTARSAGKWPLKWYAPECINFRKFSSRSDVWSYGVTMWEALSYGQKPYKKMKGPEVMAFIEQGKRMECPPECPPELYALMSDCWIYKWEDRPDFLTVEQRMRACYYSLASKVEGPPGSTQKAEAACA

[5] = molecular target: Tyrosine-protein kinase JAK2 (Homo sapiens) (UniProt O60674); assay: Binding affinity to human JAK2 kinase domain 2 at 200 nM by cell-based competition binding assay relative to control in presence of DTT
Sequence of Tyrosine-protein kinase JAK2 (Homo sapiens) (O60674 whole entry, the tested form may be a part): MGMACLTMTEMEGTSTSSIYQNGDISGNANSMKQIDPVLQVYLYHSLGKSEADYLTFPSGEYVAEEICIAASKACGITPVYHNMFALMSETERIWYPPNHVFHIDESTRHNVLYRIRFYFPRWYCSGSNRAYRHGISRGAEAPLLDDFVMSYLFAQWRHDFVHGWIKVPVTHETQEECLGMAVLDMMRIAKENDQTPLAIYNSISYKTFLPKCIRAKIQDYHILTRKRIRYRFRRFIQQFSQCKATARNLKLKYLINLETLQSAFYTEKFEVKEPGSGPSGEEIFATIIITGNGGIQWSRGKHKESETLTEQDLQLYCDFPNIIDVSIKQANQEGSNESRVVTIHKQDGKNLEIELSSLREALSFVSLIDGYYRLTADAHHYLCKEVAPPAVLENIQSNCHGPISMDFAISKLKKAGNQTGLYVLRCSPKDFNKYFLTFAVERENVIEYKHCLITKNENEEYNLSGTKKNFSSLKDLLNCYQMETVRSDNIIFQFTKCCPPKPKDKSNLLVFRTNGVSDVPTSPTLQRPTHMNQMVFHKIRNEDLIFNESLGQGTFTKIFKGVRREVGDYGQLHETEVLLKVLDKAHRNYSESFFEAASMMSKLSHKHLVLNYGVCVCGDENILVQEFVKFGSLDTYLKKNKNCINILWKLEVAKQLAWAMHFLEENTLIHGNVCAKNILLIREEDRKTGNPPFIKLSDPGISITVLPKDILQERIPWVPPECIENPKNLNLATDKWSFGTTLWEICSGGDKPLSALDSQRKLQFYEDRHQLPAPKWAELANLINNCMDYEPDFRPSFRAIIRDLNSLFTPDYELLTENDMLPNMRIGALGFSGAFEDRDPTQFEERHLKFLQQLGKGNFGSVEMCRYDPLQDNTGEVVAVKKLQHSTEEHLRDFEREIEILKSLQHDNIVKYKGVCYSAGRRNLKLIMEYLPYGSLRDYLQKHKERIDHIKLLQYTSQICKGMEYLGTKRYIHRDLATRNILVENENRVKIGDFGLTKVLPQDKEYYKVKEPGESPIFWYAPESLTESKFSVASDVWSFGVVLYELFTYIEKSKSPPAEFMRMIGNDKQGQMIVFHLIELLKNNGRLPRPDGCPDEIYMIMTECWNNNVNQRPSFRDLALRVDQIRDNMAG
In short: (§1)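 Competition binding screen (Ambit) across a panel of 90 kinases, scoring test ligand displacement of each kinase's binding relative to control. The screen ran under reducing conditions with 7.5 mM DTT.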

[6] = molecular target: Serine/threonine-protein kinase PLK3 (Homo sapiens) (UniProt Q9H4B4); assay: Binding affinity to human PLK3 at 200 nM by cell-based competition binding assay relative to control in presence of DTT
Sequence of Serine/threonine-protein kinase PLK3 (Homo sapiens) (Q9H4B4 whole entry, looked up): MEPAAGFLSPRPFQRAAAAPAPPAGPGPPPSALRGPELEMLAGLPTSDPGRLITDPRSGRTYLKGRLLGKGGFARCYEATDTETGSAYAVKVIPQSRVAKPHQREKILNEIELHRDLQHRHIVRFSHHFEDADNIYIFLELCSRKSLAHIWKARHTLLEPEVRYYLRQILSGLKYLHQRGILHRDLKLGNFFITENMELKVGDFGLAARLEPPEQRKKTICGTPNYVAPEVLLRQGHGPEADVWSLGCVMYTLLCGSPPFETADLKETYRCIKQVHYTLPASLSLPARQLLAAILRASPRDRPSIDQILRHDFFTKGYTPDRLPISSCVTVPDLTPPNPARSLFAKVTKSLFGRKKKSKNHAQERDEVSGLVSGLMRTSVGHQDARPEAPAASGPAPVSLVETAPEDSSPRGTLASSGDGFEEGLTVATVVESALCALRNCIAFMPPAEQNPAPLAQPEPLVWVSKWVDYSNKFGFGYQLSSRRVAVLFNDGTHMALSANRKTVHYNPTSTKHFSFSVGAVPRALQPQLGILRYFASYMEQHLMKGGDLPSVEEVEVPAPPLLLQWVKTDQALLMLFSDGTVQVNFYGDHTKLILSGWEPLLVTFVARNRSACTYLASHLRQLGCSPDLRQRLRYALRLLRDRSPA

[7] = molecular target: MAP/microtubule affinity-regulating kinase 3 (Homo sapiens) (UniProt P27448); assay: Binding affinity to human MARK3 at 200 nM by cell-based competition binding assay relative to control in presence of DTT; in short: as §1
Sequence of MAP/microtubule affinity-regulating kinase 3 (Homo sapiens) (P27448 whole entry, looked up): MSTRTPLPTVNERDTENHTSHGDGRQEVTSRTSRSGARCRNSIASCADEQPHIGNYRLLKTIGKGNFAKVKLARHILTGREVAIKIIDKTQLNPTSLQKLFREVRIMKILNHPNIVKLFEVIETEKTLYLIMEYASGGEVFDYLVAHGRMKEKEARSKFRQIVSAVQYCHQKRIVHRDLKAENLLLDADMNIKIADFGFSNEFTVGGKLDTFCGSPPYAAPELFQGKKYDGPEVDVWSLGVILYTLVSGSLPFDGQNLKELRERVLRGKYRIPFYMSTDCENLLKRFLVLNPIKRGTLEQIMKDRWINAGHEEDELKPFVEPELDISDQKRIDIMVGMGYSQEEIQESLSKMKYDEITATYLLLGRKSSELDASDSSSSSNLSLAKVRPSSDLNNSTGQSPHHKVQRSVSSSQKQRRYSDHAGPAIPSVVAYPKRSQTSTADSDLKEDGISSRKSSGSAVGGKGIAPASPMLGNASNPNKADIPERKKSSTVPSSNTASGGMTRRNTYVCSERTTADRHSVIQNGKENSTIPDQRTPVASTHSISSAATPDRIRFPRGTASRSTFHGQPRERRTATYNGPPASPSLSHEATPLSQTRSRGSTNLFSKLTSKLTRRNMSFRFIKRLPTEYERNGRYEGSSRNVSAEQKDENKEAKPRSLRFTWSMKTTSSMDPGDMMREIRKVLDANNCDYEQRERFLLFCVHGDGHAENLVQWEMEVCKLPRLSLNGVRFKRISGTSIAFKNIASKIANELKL

Structure (SMILES): CO[C@@H]1[C@H](N(C)C(=O)CCC(=O)NCCC(=O)NCCC(=O)NCCC(N)=O)C[C@H]2O[C@]1(C)n1c3ccccc3c3c4c(c5c6ccccc6n2c5c31)C(=O)NC4
- Activity [1]: 3.2%
- Activity [2]: 0.6%

Structure (SMILES): CO[C@@H]1[C@H](N(C)C(=O)CCC(=O)NCCC(=O)NCCC(=O)NCCC(=O)NCCC(=O)NCCC(=O)NCCC(=O)NCCC(=O)N[C@H]2CSSC[C@@H](C(=O)NCC(N)=O)NC(=O)CNC(=O)[C@H](Cc3ccccc3)NC(=O)[C@H](C(C)C)NC(=O)[C@H](CCCNC(=N)N)NC(=O)[C@H](Cc3ccccc3)NC(=O)[C@H](C(C)C)NC2=O)C[C@H]2O[C@]1(C)n1c3ccccc3c3c4c(c5c6ccccc6n2c5c31)C(=O)NC4 ({Staurosporine-Suc-βAla-βAla-βAla-βAla-βAla-βAla-βAla}-CVFRVFGCG-NH2; disulfide 1-8)
- Activity [3]: 100%
- Activity [4]: 16%
- Activity [5]: 4%
- Activity [6]: 100%
- Activity [7]: 18%

From ChEMBL document CHEMBL1152541, “Staurosporine tethered peptide ligands that target cAMP-dependent protein kinase (PKA): optimization and selectivity profiling” (Bioorg Med Chem, 2009)
